How the values were obtained:
GPR4 [1] = molecular target: T1, GPR4 (Homo sapiens, UniProt P46093); experiment: GloSensor cAMP assay at GPR4; format: cell-based; conditions: proton concentration-response with increasing modulator
In short: (§1)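 HEK293T cells were transiently transfected with receptor and GloSensor cAMP plasmids, overnight (16–20 h). Cells were plated on poly-L-Lys in DMEM + 1% dFBS for 6–24 h, then loaded with 3.5 mM luciferin (HBSS, 20 mM TAPS, pH 8.40) for 1 h at 37 °C. Drug was applied in Ca/Mg-free HBSS pH buffers (MES 5.60–6.70, HEPES 6.80–8.20, TAPS 8.30–8.60) with 10 μM Ro 20-1724. Luminescence was read at 20–30 min.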

[2] = test system: human GPCRome (318 GPCRs); experiment: PRESTO-Tango GPCRome off-target agonist screen; format: cell-based; conditions: 1 μM
In short: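 HTLA cells were plated in DMEM + 2% dFBS overnight, then transfected overnight with receptor Tango constructs (15 ng/well) by in-plate PEI. Test compound was added without medium change and left overnight. Bright-Glo luminescence was read after 20 min at room temperature and expressed as fold of basal, using quadruplicate basal and sample wells. Controls were D2 with 100 nM quinpirole and untransfected cells.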

GPR65 [3] = molecular target: T2, GPR65 (Homo sapiens, UniProt Q8IYL9); experiment: GloSensor cAMP assay at GPR65; format: cell-based; conditions: proton concentration-response with increasing modulator
T2 sequence (Q8IYL9 whole entry): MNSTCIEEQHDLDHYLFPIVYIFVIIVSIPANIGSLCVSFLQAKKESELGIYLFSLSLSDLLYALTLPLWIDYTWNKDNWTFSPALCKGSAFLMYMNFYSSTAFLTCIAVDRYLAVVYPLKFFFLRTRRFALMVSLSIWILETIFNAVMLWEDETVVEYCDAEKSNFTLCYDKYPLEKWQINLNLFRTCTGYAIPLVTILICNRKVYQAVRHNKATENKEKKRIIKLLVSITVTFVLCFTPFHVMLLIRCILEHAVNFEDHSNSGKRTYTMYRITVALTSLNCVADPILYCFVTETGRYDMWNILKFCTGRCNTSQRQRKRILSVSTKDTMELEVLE
In short: as §1

mouse GPR68 = mouse GPR68 (Mus musculus, UniProt Q8BFQ3); experiment: GloSensor cAMP assay at mouse GPR68; format: cell-based
mouse GPR68, sequence (Q8BFQ3 whole entry): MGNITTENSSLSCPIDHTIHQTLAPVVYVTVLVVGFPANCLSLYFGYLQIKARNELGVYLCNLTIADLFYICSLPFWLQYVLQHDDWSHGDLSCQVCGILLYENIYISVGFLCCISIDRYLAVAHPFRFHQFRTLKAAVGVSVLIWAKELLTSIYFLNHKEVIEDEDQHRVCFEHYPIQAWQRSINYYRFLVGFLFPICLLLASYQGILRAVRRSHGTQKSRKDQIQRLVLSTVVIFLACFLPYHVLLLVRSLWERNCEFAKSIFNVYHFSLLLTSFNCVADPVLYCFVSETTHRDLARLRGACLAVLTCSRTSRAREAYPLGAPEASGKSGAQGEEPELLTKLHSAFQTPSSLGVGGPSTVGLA
In short: as §1

MT1 receptor = MT1 receptor (Homo sapiens, UniProt P48039); experiment: Tango arrestin recruitment concentration response, MT1; format: cell-based
MT1 receptor, sequence (P48039 whole entry): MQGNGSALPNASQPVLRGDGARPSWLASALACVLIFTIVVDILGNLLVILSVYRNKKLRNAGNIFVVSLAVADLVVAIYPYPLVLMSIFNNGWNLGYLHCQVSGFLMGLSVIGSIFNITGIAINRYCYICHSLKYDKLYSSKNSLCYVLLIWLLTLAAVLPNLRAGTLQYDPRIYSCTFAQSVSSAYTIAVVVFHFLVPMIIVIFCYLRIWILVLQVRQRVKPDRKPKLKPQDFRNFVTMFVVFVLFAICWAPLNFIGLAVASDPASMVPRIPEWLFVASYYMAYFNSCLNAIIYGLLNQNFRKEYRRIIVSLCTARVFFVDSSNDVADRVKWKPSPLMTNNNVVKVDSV
In short: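 HTLA cells were transfected overnight with receptor DNA in DMEM + 10% FBS, then plated on poly-L-Lys in DMEM + 1% dFBS. Test compound was added 6 h later and incubated overnight (16–20 h). After removal of medium, Bright-Glo reagent was added and luminescence counted.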

human GPR68 = human GPR68 (Homo sapiens, UniProt Q15743); experiment: GloSensor cAMP assay, proton-mediated Gs-cAMP production at human GPR68; format: cell-based; conditions: for Δ: difference of Log(αβ/KB) from that of 1
human GPR68, sequence (Q15743 whole entry): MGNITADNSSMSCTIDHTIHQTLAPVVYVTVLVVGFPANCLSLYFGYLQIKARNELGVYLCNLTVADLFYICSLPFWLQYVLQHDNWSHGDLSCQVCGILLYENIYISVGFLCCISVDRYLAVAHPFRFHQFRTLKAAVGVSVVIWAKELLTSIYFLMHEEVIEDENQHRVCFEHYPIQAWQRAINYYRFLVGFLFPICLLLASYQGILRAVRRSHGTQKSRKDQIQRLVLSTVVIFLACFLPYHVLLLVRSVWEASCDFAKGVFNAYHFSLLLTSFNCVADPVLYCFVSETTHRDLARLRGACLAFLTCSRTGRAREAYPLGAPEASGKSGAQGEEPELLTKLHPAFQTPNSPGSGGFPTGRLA
In short: as §1

5-HT2B receptors = 5-HT2B receptors (Homo sapiens, UniProt P41595); experiment: Calcium release functional assay at 5-HT2B receptors; format: cell-based
5-HT2B receptors, sequence (P41595 whole entry): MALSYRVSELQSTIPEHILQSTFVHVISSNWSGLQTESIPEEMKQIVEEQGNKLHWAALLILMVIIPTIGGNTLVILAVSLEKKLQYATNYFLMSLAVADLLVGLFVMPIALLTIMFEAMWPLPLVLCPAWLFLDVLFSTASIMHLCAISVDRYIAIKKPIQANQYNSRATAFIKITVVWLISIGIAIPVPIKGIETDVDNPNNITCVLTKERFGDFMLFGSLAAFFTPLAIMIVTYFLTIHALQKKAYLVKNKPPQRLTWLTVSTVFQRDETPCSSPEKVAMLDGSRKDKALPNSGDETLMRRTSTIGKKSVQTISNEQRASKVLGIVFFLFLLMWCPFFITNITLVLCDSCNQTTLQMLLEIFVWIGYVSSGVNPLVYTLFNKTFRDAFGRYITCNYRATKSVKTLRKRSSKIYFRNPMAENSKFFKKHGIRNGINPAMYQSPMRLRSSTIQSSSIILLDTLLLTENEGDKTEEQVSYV
In short: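 HEK293 cells stably expressing 5-HT2B were plated in DMEM with 1% dFBS overnight (16–20 h). They were loaded with Fluo-4 Direct dye for 1 h at 37 °C in HBSS with 20 mM HEPES and 2.5 mM probenecid, pH 7.40. Drug dilutions contained 1 mg/mL BSA and 0.1 mg/mL ascorbic acid. Fluorescence was read 1/s for 2 min, with 10 s baseline. Read-out was peak fold of basal within the first minute.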

[4] = Mouse pharmacokinetic study; format: in vivo; conditions: mice, single 25 mg/kg IP
In short: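 Nine male Swiss Albino mice received one intraperitoneal dose of 25 mg/kg. Vehicle was 5% N-methyl-2-pyrrolidone, 5% Solutol HS-15 and 90% normal saline. Plasma and brain were sampled at 0.5, 1.0 and 2.0 h. Concentrations are averages of three mice per time point ± SEM.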

[5] = test system: 48 common GPCRs, ion channels, and transporters; experiment: Radioligand binding panel of 48 common drug targets
In short: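 Binding profiling was done by the NIMH PDSP. Targets were first tested at 10 μM in quadruplicate. pKi values were determined for targets with ≥50% inhibition, from at least three independent assays, each in triplicate.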

GPR65 [6] = molecular target: T2, GPR65; conditions: cited from earlier work
GPR4 [7] = molecular target: T1, GPR4; conditions: cited from earlier work

T1 sequence (P46093 whole entry): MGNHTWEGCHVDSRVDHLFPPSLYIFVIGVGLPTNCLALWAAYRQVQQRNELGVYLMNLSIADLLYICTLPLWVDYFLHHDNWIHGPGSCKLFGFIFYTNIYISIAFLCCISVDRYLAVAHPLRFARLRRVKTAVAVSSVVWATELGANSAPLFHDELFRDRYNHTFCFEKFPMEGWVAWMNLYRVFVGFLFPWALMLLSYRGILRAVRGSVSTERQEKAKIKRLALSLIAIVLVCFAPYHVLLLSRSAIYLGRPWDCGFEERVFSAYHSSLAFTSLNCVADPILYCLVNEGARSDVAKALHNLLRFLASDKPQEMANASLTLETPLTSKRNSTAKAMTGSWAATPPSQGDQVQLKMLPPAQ

SMILES: Nc1nc(NCc2ccc(Oc3ccccc3)cc2)nc(-c2c(F)cccc2CO)n1 [Compound 71, (2-(4-Amino-6-((4-phenoxybenzyl)amino)-1,3,5-triazin-2-yl)-3-fluorophenyl)methanol]
- PAM activity at GPR4 (GPR4 [1]): no PAM activity
- off-target agonist activity at human GPCRome [2]: agonist activity only at the MT1 and MT2 receptors
- PAM activity at GPR65 (GPR65 [3]): weak potentiation of proton activity at GPR65 only at high concentrations
- Kb (mouse GPR68): 7.59 µM
- agonist type at MT1 (MT1 receptor): weak full agonist
- Kb (human GPR68): 1.41 µM
- Δ (human GPR68; human GPR68): 1.52
- fold increased allosteric activity (log(αβ/KB)) compared to 1 (human GPR68; human GPR68): 33 fold
- agonist activity at 5-HT2B receptors (5-HT2B receptors): no agonist activity
- bioavailability [4]: bioavailable
- blood-brain barrier penetration [4]: can readily cross the BBB
- clinical signs [4]: no clinical signs observed
- time high exposure levels in plasma and brain were maintained [4]: 2 h

SMILES: CN(C)c1nc(NCc2ccccc2)nc(-c2ccccc2CO)n1 [Compound 7, (2-(4-(Benzylamino)-6-(dimethylamino)-1,3,5-triazin-2-yl)-phenyl)methanol]
- binding affinity to common drug targets [5]: minimal binding affinities
- off-target agonist activity at human GPCRome [2]: no off-target agonist activity
- Log (α) (human GPR68; affinity cooperativity, human GPR68, HEK293T, Gs-cAMP, mean ± SEM): Inactive
- −Log (KB) (human GPR68; allosteric binding affinity from functional assay, human GPR68, mean ± SEM): Inactive
- Log (αβ/KB) (human GPR68; allosteric index, human GPR68, mean ± SEM): Inactive
- Δ (human GPR68; human GPR68): Inactive
- Log (β) (human GPR68; efficacy cooperativity, human GPR68, HEK293T, Gs-cAMP, mean ± SEM): Inactive
- PAM activity at GPR68 (human GPR68; inactive analogues): do not show PAM activity

SMILES: Nc1nc(NCc2ccccc2)nc(-c2ccccc2CO)n1 [Compound 1]
- Kb (mouse GPR68): 74.1 µM
- Δ (mouse GPR68; difference of Log(αβ/KB) at mouse GPR68 from the corresponding values at human GPR68): −0.34
- Kb (human GPR68): 44.7 µM
- Δ (human GPR68; human GPR68): 0.00
- activity at GPR65 (GPR65 [6]): no activity
- activity at GPR4 (GPR4 [7]): no activity

— paper PMC6923801 (Journal of medicinal chemistry, 2019)
